Article PMC8511081 (European journal of medicinal chemistry, 2021)
“Also recorded” adds a separate entry of the source.

Assays:
sGC [1] = target: T1, sGC (Homo sapiens, UniProt Q02153); type: biochemical; settings: 100 μM screening on Fe2+-sGC and Fe3+-sGC (Fig. 2)
T1 sequence (Q02153 1-619): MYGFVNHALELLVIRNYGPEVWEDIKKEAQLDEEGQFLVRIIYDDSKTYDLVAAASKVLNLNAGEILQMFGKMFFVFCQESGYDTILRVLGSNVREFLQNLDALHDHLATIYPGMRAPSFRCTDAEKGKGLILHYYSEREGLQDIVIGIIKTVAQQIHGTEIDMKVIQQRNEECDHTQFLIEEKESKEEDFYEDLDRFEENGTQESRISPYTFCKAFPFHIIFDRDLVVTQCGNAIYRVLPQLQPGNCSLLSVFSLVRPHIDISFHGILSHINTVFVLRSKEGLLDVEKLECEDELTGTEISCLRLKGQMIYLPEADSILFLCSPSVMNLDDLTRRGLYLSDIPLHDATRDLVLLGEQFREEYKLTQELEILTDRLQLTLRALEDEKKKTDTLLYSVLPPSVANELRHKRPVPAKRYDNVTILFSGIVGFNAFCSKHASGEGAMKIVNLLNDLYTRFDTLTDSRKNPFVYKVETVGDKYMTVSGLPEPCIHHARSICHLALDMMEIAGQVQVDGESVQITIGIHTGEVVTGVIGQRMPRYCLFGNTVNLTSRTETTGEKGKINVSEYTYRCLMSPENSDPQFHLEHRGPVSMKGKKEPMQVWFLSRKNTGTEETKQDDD
T1 sequence (Q02108 1-690 partner): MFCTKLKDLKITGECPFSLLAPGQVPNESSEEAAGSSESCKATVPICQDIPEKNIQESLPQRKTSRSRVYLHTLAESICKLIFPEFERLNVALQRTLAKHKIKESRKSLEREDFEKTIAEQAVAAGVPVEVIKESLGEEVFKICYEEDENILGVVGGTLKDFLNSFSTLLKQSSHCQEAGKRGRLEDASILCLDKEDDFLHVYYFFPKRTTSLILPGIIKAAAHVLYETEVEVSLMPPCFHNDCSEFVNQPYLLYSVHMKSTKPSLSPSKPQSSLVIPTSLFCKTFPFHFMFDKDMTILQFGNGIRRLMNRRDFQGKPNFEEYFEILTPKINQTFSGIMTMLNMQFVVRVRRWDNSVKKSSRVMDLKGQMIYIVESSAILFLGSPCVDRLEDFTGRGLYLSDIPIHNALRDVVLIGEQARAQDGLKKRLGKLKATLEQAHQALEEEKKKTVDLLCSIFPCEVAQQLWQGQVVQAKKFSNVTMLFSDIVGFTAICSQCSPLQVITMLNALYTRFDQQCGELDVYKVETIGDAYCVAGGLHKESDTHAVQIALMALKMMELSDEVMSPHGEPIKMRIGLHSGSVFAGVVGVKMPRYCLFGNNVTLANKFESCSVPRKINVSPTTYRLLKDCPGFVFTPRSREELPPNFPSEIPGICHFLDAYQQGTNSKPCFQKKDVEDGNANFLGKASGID
How it was run: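 Human α1/β1 sGC from Sf9 cells was purified on DEAE, Ni-agarose and gel filtration. The ferric form was made by adding 10 μM ODQ at pre-incubation. Then 15 min at 37 °C with 1 mM GTP/[α-32P]GTP; zinc carbonate stop; [32P]cGMP measured.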

[2] = target: T2, human sGC with ferric heme (Fe3+-sGC) (Homo sapiens, UniProt Q02153); test: cGMP-forming activity of purified sGC with ferric heme; type: biochemical; settings: for shape of the activation curve: dose-dependent activation of sGC with ferric heme, Fig. 3; for activation of Fe3+-sGC: 100 μM, Fig. 2B
T2 sequence (Q02153 1-619): T1 sequence (Q02153 1-619)
T2 sequence (Q02108 1-690 partner): T1 sequence (Q02108 1-690 partner)

[3] = target: T3, human sGC with ferrous heme (Fe2+-sGC) (Homo sapiens, UniProt Q02153); test: cGMP-forming activity of purified sGC with ferrous heme; type: biochemical; settings: 100 μM, Fig. 2A
T3 sequence (Q02153 1-619): T1 sequence (Q02153 1-619)
T3 sequence (Q02108 1-690 partner): T1 sequence (Q02108 1-690 partner)
How it was run: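 Ferrous-heme human α1/β1 sGC, expressed in Sf9 cells and purified through DEAE, Ni-agarose and Superdex 200. Reaction started at 37 °C with 1 mM GTP/[α-32P]GTP (~100000 cpm) for 15 min. Stopped by zinc carbonate precipitation; [32P]cGMP formed.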

sGC [4] = settings: cited from earlier work

SMILES: Cc1ccc(C(C)C)c(OCCCC(C)(C)C(=O)O)c1 [Compound 7c, 5-(2-isopropyl-5-methylphenoxy)-2,2-dimethylpentanoic acid]
- sGC activation (sGC [1]): activated both Fe^2+-sGC and Fe^3+-sGC; also recorded: well tolerated
- shape of the activation curve [2]: bell-shaped curve

SMILES: O=C(O)CCCCCOc1ccccc1 [Compound 8b, 6-phenoxyhexanoic acid]
- sGC activation (sGC [1]): does not activate sGC

SMILES: Cc1ccc(C)c(N(CCCC(C)(C)C(=O)O)C(=O)CCCCC(=O)O)c1 [Compound 10f, 6-((4-carboxy-4-methylpentyl)(2,5-dimethylphenyl)amino)-6-oxohexanoic acid]
- activation of Fe3+-sGC [2]: weak, yet statistically significant activation

SMILES: Cc1ccc(C)c(N(CCCC(C)(C)C(=O)O)C(=O)CCCCC(=O)N(CCCC(C)(C)C(=O)O)c2cc(C)ccc2C)c1 [Compound 11, 5,5’-(adipoylbis((2,5-dimethylphenyl)azanediyl))bis(2,2-dimethyl-pentanoic acid)]
- sGC activation (sGC [1]): activated both Fe^2+-sGC and Fe^3+-sGC; also recorded: exhibited sGC activation
- shape of the activation curve [2]: typical S-shaped pattern

SMILES: Cc1ccc(C)c(N(CCCC(C)(C)C(=O)O)C(=O)CCC(=O)O)c1 [Compound 10d, 5-(3-carboxy-N-(2,5-dimethylphenyl)propanamido)-2,2-dimethylpentanoic acid]
- activation of Fe3+-sGC [2]: weak, yet statistically significant activation

SMILES: CCCCCCC(CCCOc1cc(C)ccc1C)C(=O)O (centres unmarked) [Compound 15b, 2-(3-(2,5-dimethylphenoxy)propyl)octanoic acid]
- sGC activation (sGC [1]): activated both Fe^2+-sGC and Fe^3+-sGC
- shape of the activation curve [2]: bell-shaped curve

SMILES: Cc1ccc(C)c(OCC(=O)O)c1 [Compound 4a, 2-(2,5-dimethylphenoxy)acetic acid]
- sGC activation (sGC [1]): not conducive to sGC activation

SMILES: Cc1ccc(C)c(OCCCC(=O)O)c1 [Compound 4b, 4-(2,5-dimethylphenoxy)butanoic acid]
- sGC activation (sGC [1]): not conducive to sGC activation

SMILES: Cc1ccc(C)c(OCCCCCC(=O)O)c1 [Compound 4d, 6-(2,5-dimethylphenoxy)hexanoic acid]
- activation of Fe2+-sGC [3]: tolerated
- sGC activation (sGC [1]): activated both Fe^2+-sGC and Fe^3+-sGC
- activation of Fe3+-sGC [2]: diminished
- shape of the activation curve [2]: typical S-shaped pattern

SMILES: Cc1ccc(C)c(NCCCC(C)(C)C(=O)O)c1 [Compound 7a, 5-((2,5-dimethylphenyl)amino)-2,2-dimethylpentanoic acid]
- sGC activation (sGC [1]): activated both Fe^2+-sGC and Fe^3+-sGC
- shape of the activation curve [2]: typical S-shaped pattern

SMILES: Cc1ccc(C)c(OCCCCC(=O)O)c1 [Compound 4c, 5-(2,5-dimethylphenoxy)pentanoic acid]
- sGC activation (sGC [1]): activated both Fe^2+-sGC and Fe^3+-sGC
- shape of the activation curve [2]: typical S-shaped pattern

SMILES: O=C(O)CCCCN(CCc1ccccc1OCc1ccc(CCc2ccccc2)cc1)Cc1ccc(C(=O)O)cc1 [cinaciguat]
- estimated EC50 (sGC [4]): low nanomolar range

SMILES: CCC(CCCOc1cc(C)ccc1C)C(=O)O (centres unmarked) [Compound 15a, 5-(2,5-dimethylphenoxy)-2-ethylpentanoic acid]
- activation of Fe2+-sGC [3]: blocked the activation
- activation of Fe3+-sGC [2]: significantly hampered the activation

SMILES: Cc1ccc(C)c(N(CCCC(C)(C)C(=O)O)C(=O)CCCC(=O)O)c1 [Compound 10e, 5-(4-carboxy-N-(2,5-dimethylphenyl)butanamido)-2,2-dimethylpentanoic acid]
- activation of Fe3+-sGC [2]: weak, yet statistically significant activation
